Measurements taken from PubChem BioAssay.
Results filed as inconclusive are left out.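 How the source made its calls, unless noted: active means viability at or below 27.92% in each of two runs, the all-compound median minus 4 SD; inconclusive means no clear call, values can overlap the other calls; inactive means the rest.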

Key:
[1] = S. cerevisiae growth inhibition in permissive medium (OD615), pilot counter-assay for S. cerevisiae lifespan shortening project, permissive growth control (AID 705;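 active means growth inhibition above 25% in both replicates, a cutoff set 3 SD above the mean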); details: OD615, 24 h, at 10 µM, hits give high values
Summary of the method: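 Material: engineered DeaD yeast; compound dosing: one dose 10 µM, DMSO 0.25% final; measure: yeast growth inhibition indicated by reduced 24 h OD615; detection: OD615 turbidity read; incubation: cells pre-grown 4 h, then 24 h compound exposure, 30 °C humidified; medium: permissive synthetic complete medium with raffinose and galactose carbon sources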

[2] = S. cerevisiae growth inhibition in restrictive medium, OD615, pilot screen, restrictive growth control, yeast lifespan reduction project (AID 706;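 active means growth inhibition above a set limit, 3 SD over mean compound inhibition, in both replicates, cut at about 43% in these data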;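 further: modified DeaD lifespan yeast strain shifted to restrictive glucose medium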); details: OD615, 48 h, at 10 µM, hits give high values
Summary of the method: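 material = engineered S. cerevisiae DeaD strain | medium = glucose-based CSMM-D restrictive medium | times = 4 h pre-incubation, 48 h exposure at 30 °C | technique = OD615 absorbance reading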

[3] = doxorubicin toxicity protection in MRP-1 cells – H69AR cells, CellTiter-Glo, duplicate, MRP-1 activator project, pilot screen (AID 807;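 active means viability increase at or above a cutoff of the median across tested compounds plus 3 SD, cut at about 8.5% in these data, passing the limit was not always enough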;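 further: compound pretreatment 18-22 h then 72 h combined with doxorubicin; 0% = doxorubicin alone and 100% = vehicle without doxorubicin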); details: H69AR viability with doxorubicin, CellTiter-Glo luminescence; at 10 µM; hits give high values
[4] = viability of HCT116 without oncogenic beta-catenin – human colon tumor cells, pilot screen (AID 823;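 active means cell viability at or below a set limit in both duplicate runs, the limit being the all-compound median minus 4 SD, cut at about 23% in these data, passing the limit was not always enough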;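 further: 0% = wells killed by 20 µM Hyamine and 100% = untreated DMSO cell wells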); details: HCT116 beta-catenin knockout viability, CellTiter-Glo, 60 h; at 10 µM; hits give low values
[5] = viability of PTEN-null HCT116 cells – cell-based, HCT116 clonal line, CellTiter-Glo, pilot screen (AID 824); details: HCT116 PTEN-deleted viability, 60 h, at 10 µM, hits give low values;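 further: 0% = 20 µM Hyamine control and 100% = vehicle cell control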
[6] = RAM pathway blockade in budding yeast – dse1pr::URA3 reporter, 5-FOA selection, pilot screen (AID 869;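 active means inhibition over a set limit, the all-compound mean plus 3 SD, in both replicate runs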;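 further: 0% = DMSO wells with no growth and 100% = 10 µM 1-NA-PP1 with full growth; RAM network block rescues cells from 5-FOA so hits raise OD615 growth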); details: S. cerevisiae dse1pr::URA3 5-FOA growth, OD615, 2 d; at 10 µM; hits give high values; strain carries analog-sensitive mutant Cbk1 kinase
[7] = RAM signaling pathway blockade in yeast – S. cerevisiae, Pdr1DBD-CYC8 efflux-inhibited sensitized strain, primary screen (AID 1298;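 active means RAM network inhibition above 8.4% in each of two replicates, 3 SD over the compound average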;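 further: 0% = DMSO untreated cells without growth and 100% = 10 µM 1-NA-PP1 full growth; higher means more yeast growth rescued from 5-FOA killing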); details: S. cerevisiae cbk1-as DSE1-URA3 strain, 5-FOA growth OD615, 2 d; at 50 µM; hits give high values

O=C(NCCCN1CCOCC1)NC12CC3CC(CC(C3)C1)C2
inactive: growth inhibition [1] -1.84% | growth inhibition [2] 2.31% | viability increase [3] -0.98% | viability [4] 104% | viability [5] 105% | inhibition [6] 0.625% | RAM network inhibition [7] 0.01%

COc1ccccc1Nc1nc2ccccc2n1C
inactive: growth inhibition [1] -11.6% | growth inhibition [2] -24.9% | viability increase [3] 0.31% | viability [4] 94.7% | viability [5] 94.6% | inhibition [6] 1.44% | RAM network inhibition [7] 4.17%

COC(=O)c1sc2nc3c(cc2c1N)COC(C)(C)C3
inactive: growth inhibition [1] -6.75% | growth inhibition [2] -7.37% | viability increase [3] -1.54% | viability [4] 101% | viability [5] 94.1% | inhibition [6] 1.19% | RAM network inhibition [7] 3.17%

CC(C)c1ccccc1NC(=O)CCCC(=O)O
inactive: growth inhibition [1] -2.18% | growth inhibition [2] -0.2% | viability increase [3] -0.29% | viability [4] 96.9% | viability [5] 102% | inhibition [6] 0.36% | RAM network inhibition [7] 2.42%

Cc1nn(C)c(C)c1N=Cc1c(O)ccc2ccccc12
inactive: growth inhibition [1] -25.2% | growth inhibition [2] -28.4% | viability increase [3] -1.72% | viability [4] 105% | viability [5] 92.1% | inhibition [6] -0.015% | RAM network inhibition [7] -0.32%

CCc1cc2c(=O)c(-c3nc4ccccc4n3C)c(C(C)C)oc2c(CN2CCN(C)CC2)c1O
inactive: growth inhibition [1] -3.21% | growth inhibition [2] 8.45% | viability increase [3] -0.59% | viability [4] 69.4% | viability [5] 82.8% | inhibition [6] 1.74% | RAM network inhibition [7] 1.64%

Cc1nc2ccccc2c2oc(C(=O)N3CCN(C4CCCCC4)CC3)cc12
inactive: growth inhibition [1] 7.91% | growth inhibition [2] 8.38% | viability increase [3] -3.69% | viability [4] 44.1% | viability [5] 57.5% | inhibition [6] 0.555% | RAM network inhibition [7] 3.92%

O=C(Nc1ccccc1Cl)c1ccc2c(c1)N(Cc1ccc(F)cc1)C(=O)CS2=O (configuration not stated)
inactive: growth inhibition [1] -5.36% | growth inhibition [2] -7.24% | viability increase [3] 1.1% | viability [4] 83.3% | viability [5] 72.5% | inhibition [6] 3.9% | RAM network inhibition [7] 3.95%

Cc1ccc(NC(=O)c2cc(-c3cccc(O)c3)on2)cc1C
inactive: growth inhibition [1] -19.1% | growth inhibition [2] -5.78% | viability increase [3] -0.54% | viability [4] 92.1% | viability [5] 87% | inhibition [6] 3.14% | RAM network inhibition [7] 4.28%

Cc1ccc(C)c(-n2c(Cc3cc(=O)[nH]c(=O)[nH]3)nnc2SC(C)C)c1
inactive: growth inhibition [1] 0.205% | growth inhibition [2] 11.1% | viability increase [3] -3.19% | viability [4] 97.7% | viability [5] 89.9% | inhibition [6] 1.74% | RAM network inhibition [7] 0.84%

CCN1CCN(C(=O)c2cc3c(=O)oc4ccc(C)cc4c3s2)CC1
inactive: growth inhibition [1] -12.6% | growth inhibition [2] -16.2% | viability increase [3] -2.18% | viability [4] 102% | viability [5] 93.7% | inhibition [6] 0.905% | RAM network inhibition [7] 1.3%

c1cnc(N2CCSCC2)nc1
inactive: growth inhibition [1] 2.61% | growth inhibition [2] 2.42% | viability increase [3] -2.73% | viability [4] 104% | viability [5] 101% | inhibition [6] 0.69% | RAM network inhibition [7] 3.1%

COc1ccc(C/C(O)=C(\C#N)c2nc3ccccc3[nH]2)cc1OC
inactive: growth inhibition [1] -4.85% | growth inhibition [2] 0.74% | viability increase [3] -1.93% | viability [4] 90.7% | viability [5] 87.7% | inhibition [6] 0.175% | RAM network inhibition [7] 3.13%

Cn1c(C(=O)N2CCN(C(=O)c3ccco3)CC2)cc2c(=O)n(C)c3ccccc3c21
inactive: growth inhibition [1] -3.88% | growth inhibition [2] 5.88% | viability increase [3] -4.21% | viability [4] 92.9% | viability [5] 87% | inhibition [6] 0.83% | RAM network inhibition [7] 2.87%

Cc1cc(Nc2ccccc2F)n2nc(C)nc2n1
inactive: growth inhibition [1] -13% | growth inhibition [2] -6.23% | viability increase [3] -1.87% | viability [4] 99.2% | viability [5] 99.5% | inhibition [6] 1.95% | RAM network inhibition [7] 0.37%

COc1ccc(OC)c(CCNC(=O)C2CCN(c3nnc(-n4cccc4)s3)CC2)c1
inactive: growth inhibition [1] -7.79% | growth inhibition [2] -20.5% | viability increase [3] -4.48% | viability [4] 85.2% | viability [5] 81.9% | inhibition [6] 4.26% | RAM network inhibition [7] 7.35%

CC1(C)CC(NC(=O)C23CCC(C)(C(=O)C2)C3(C)C)CC(C)(C)N1 (configuration not stated)
inactive: growth inhibition [1] -4.15% | growth inhibition [2] -6.33% | viability increase [3] -0.11% | viability [4] 96.2% | viability [5] 95.1% | inhibition [6] 2.67% | RAM network inhibition [7] 3.01%

CCOC(=O)N1CCN(C(=O)c2oc3ccc(S(=O)(=O)N4CCCCCC4)cc3c2C)CC1
inactive: growth inhibition [1] -9.38% | growth inhibition [2] -0.595% | viability increase [3] -4.29% | viability [4] 59.3% | viability [5] 71.1% | inhibition [6] -0.805% | RAM network inhibition [7] 1.63%

Cn1c(=O)c2c(nc(NCCc3ccccc3)n2Cc2ccc(F)cc2)n(C)c1=O
inactive: growth inhibition [1] -4.81% | growth inhibition [2] -8.86% | viability increase [3] 1.3% | viability [4] 69.8% | viability [5] 55.3% | inhibition [6] 1.03% | RAM network inhibition [7] 5.94%

Clc1ccc(-n2ncc3c(NCC4CCCO4)ncnc32)cc1 (configuration not stated)
inactive: growth inhibition [1] -7.04% | growth inhibition [2] -19.4% | viability increase [3] -5.71% | viability [4] 37.6% | viability [5] 37.2% | inhibition [6] 0.57% | RAM network inhibition [7] 8.53%

C=CCNc1ncnc2ccc(Br)cc12
inactive: growth inhibition [1] 2.36% | growth inhibition [2] 9.25% | viability increase [3] -5.67% | viability [4] 84.1% | viability [5] 75.8% | inhibition [6] 1.87% | RAM network inhibition [7] 4.09%

COc1ccc(-c2cc(C(F)F)n3ncc(C(=O)N4CCN(C(=O)c5ccco5)CC4)c3n2)cc1
inactive: growth inhibition [1] -2.55% | growth inhibition [2] -0.9% | viability increase [3] -5.07% | viability [4] 74.5% | viability [5] 72.6% | inhibition [6] 0.475% | RAM network inhibition [7] 10.2%

CC1CCCN(Cc2nc3c(c(=O)n(C)c(=O)n3C)n2Cc2cccc3ccccc23)C1 (configuration not stated)
inactive: growth inhibition [1] -4.69% | growth inhibition [2] -2.08% | viability increase [3] -3.36% | viability [4] 73.2% | viability [5] 80% | inhibition [6] 1.08% | RAM network inhibition [7] 0.76%

Cc1nc2sc(C(c3ccco3)N3CCC(Cc4ccccc4)CC3)c(O)n2n1 (configuration not stated)
inactive: growth inhibition [1] 0.165% | growth inhibition [2] 4.34% | viability increase [3] 0.64% | viability [4] 95.2% | viability [5] 91.4% | inhibition [6] 1.14% | RAM network inhibition [7] 9.02%

O=C(NC1CC1)c1ccc(CS(=O)(=O)c2c(Cl)cccc2Cl)o1
inactive: growth inhibition [1] 3.79% | growth inhibition [2] -6.65% | viability increase [3] -2.96% | viability [4] 105% | viability [5] 97.4% | inhibition [6] 0.475% | RAM network inhibition [7] 4.31%

COc1cc2[nH]c(=O)n(CCCCCC(=O)N3CCN(c4ccccc4)CC3)c(=O)c2cc1OC
inactive: growth inhibition [1] -20.4% | growth inhibition [2] -2.1% | viability increase [3] -4.46% | viability [4] 58.5% | viability [5] 52.5% | inhibition [6] 1.25% | RAM network inhibition [7] 0.58%

O=C(Cn1ncc2c(=O)oc3ccccc3c21)N1CCC(N2CCCCC2)CC1
inactive: growth inhibition [1] 9.66% | growth inhibition [2] 1.36% | viability increase [3] -1.31% | viability [4] 99.5% | viability [5] 99.8% | inhibition [6] 1.65% | RAM network inhibition [7] 4.58%

CCOC(=O)c1c(NC(=O)C2CCCN2S(=O)(=O)c2cccc3nsnc23)sc(C)c1C (configuration not stated)
inactive: growth inhibition [1] -7.06% | growth inhibition [2] -0.39% | viability increase [3] 0.59% | viability [4] 74% | viability [5] 72.5% | inhibition [6] 0.565% | RAM network inhibition [7] 7.77%

Nc1c(C(=O)Nc2ccc3c(c2)OCCO3)nnn1CCc1ccccc1
inactive: growth inhibition [1] -3.04% | growth inhibition [2] 3.6% | viability increase [3] -5.88% | viability [4] 39.1% | viability [5] 35.4% | inhibition [6] 1.43% | RAM network inhibition [7] 7.68%

CN(C)C(=O)c1nnc(Cc2ccc(Cl)cc2)o1
inactive: growth inhibition [1] -8.24% | growth inhibition [2] 7.88% | viability increase [3] 2.17% | viability [4] 98.5% | viability [5] 108% | inhibition [6] 0.31% | RAM network inhibition [7] 7.05%

O=C(NCCN1C(=O)C2C3C=CC(C3)C2C1=O)Nc1cccnc1 (configuration not stated)
inactive: growth inhibition [1] -0.65% | growth inhibition [2] -7.67% | viability increase [3] -1.57% | viability [4] 96.7% | viability [5] 99.7% | inhibition [6] 0.445% | RAM network inhibition [7] 1.17%

Cc1ccc(O)c(-c2cc(C(F)(F)C(F)F)[nH]n2)c1
inactive: growth inhibition [1] -5.95% | growth inhibition [2] -19.7% | viability increase [3] -4.24% | viability [4] 97.1% | viability [5] 87.3% | inhibition [6] 0.725% | RAM network inhibition [7] 3.84%

O=C1CC(N2CCN(c3nc4ccccc4s3)CC2)C(=O)N1c1ccc(F)cc1 (configuration not stated)
inactive: growth inhibition [1] 0.4% | growth inhibition [2] 0.52% | viability increase [3] 6.28% | viability [4] 88.7% | viability [5] 94.3% | inhibition [6] 1.54% | RAM network inhibition [7] 3.67%

CC1CCCN(C(=O)c2ccc3c(c2)C(=O)N(CCC2=CCCCC2)C3=O)C1 (configuration not stated)
inactive: growth inhibition [1] -5.42% | growth inhibition [2] -30.7% | viability increase [3] -0.25% | viability [4] 87.5% | viability [5] 83.8% | inhibition [6] 0.28% | RAM network inhibition [7] 3.27%

NC(=O)c1ccsc1NC(=O)c1ccc(S(=O)(=O)N2CCCCC2)cc1
inactive: growth inhibition [1] -4.08% | growth inhibition [2] -4.94% | viability increase [3] -0.57% | viability [4] 71.9% | viability [5] 58.3% | inhibition [6] 1.47% | RAM network inhibition [7] 2.41%

COc1ccc(N(CC(=O)Nc2ccc3c(c2)OCCO3)S(=O)(=O)c2c(C)nn(C)c2C)cc1
inactive: growth inhibition [1] -9.27% | growth inhibition [2] -19.9% | viability increase [3] -2.36% | viability [4] 99.4% | viability [5] 95.9% | inhibition [6] 0.73% | RAM network inhibition [7] 4.15%
